Assay results taken from ChEMBL document CHEMBL5303300, “EUbOPEN Chemogenomics Library - Multiplex” (2023).
Several values for one entry are separate records, joined by “and”; a condition that tells them apart may be missing. Equal values may be shown once.

System: Fibroblast
Assay: Multiplex assay against human fibroblast
Type: toxicity, cell-based
Conditions: number of replicates 2
How it was run: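 Cells were classed with CellPathfinder machine-learning gating, first as Hoechst high-intensity objects or normal cells, then (normal cells) as healthy, pyknosed or fragmented nuclei, and finally (pyknosed cells) as mitotic or apoptotic. Staining of live cells at seeding used Hoechst33342, BioTracker Green Microtubule Cytoskeleton Dye, MitoTracker Red and Annexin V Alexa Fluor 680, with imaging on a CQ1 microscope at 37°C and 5% CO2 after compound addition. Tubulin, mitochondrial-mass and membrane-permeability phenotypes are per cents of healthy-nucleus cells.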

[1] = 12 h, 1 µM, compound concentration 1 uM
[2] = 12 h, 10 µM, compound concentration 10 uM
[3] = 24 h, 1 µM, compound concentration 1 uM
[4] = 24 h, 10 µM, compound concentration 10 uM
[5] = 48 h, 1 µM, compound concentration 1 uM
[6] = 48 h, 10 µM, compound concentration 10 uM
[7] = 12 h, 0 µM, compound concentration 0 uM
[8] = 24 h, 0 µM, compound concentration 0 uM
[9] = 48 h, 0 µM, compound concentration 0 uM

## Cc1cn(CCN2CCN(c3ccccc3-c3cc(C#N)cc(C(=O)NCCCN4CCCC4)c3)CC2)c2ccccc12
[1]
  Population Apoptotic (%): 16% and 47%
  Population Fragmented Nuclei (%): 13% and 14%
  Population Healthy Nuclei (%): 70% and 63%
  Population Hoechst High Intensity Objects (%): 0%
  Population Membrane Permeable-Phenotype (%): 10% and 8%
  Population Mitochondria Different-Phenotype (%): 1% and 5%
  Population Mitotic Cells (%): 83% and 52%
  Population Normal (%): 100%
  Population Pyknosed Nuclei (%): 16% and 21%
  Population Tubulin-Different-Phenotype (%): 41% and 35%
  Total Cell Count: 222 and 214
[2]
  Population Apoptotic (%): 40% and 37%
  Population Fragmented Nuclei (%): 28% and 31%
  Population Healthy Nuclei (%): 51% and 56%
  Population Hoechst High Intensity Objects (%): 0%
  Population Membrane Permeable-Phenotype (%): 7% and 5%
  Population Mitochondria Different-Phenotype (%): 20% and 17%
  Population Mitotic Cells (%): 59% and 62%
  Population Normal (%): 100%
  Population Pyknosed Nuclei (%): 19% and 12%
  Population Tubulin-Different-Phenotype (%): 82% and 83%
  Total Cell Count: 248 and 358
[3]
  Population Apoptotic (%): 33% and 60%
  Population Fragmented Nuclei (%): 14% and 20%
  Population Healthy Nuclei (%): 73% and 65%
  Population Hoechst High Intensity Objects (%): 0%
  Population Membrane Permeable-Phenotype (%): 5% and 3%
  Population Mitochondria Different-Phenotype (%): 3% and 10%
  Population Mitotic Cells (%): 66% and 39%
  Population Normal (%): 100%
  Population Pyknosed Nuclei (%): 11% and 13%
  Population Tubulin-Different-Phenotype (%): 37% and 33%
  Total Cell Count: 209 and 243
[4]
  Population Apoptotic (%): 81% and 82%
  Population Fragmented Nuclei (%): 17% and 27%
  Population Healthy Nuclei (%): 57% and 55%
  Population Hoechst High Intensity Objects (%): 0%
  Population Membrane Permeable-Phenotype (%): 2%
  Population Mitochondria Different-Phenotype (%): 51% and 58%
  Population Mitotic Cells (%): 18% and 17%
  Population Normal (%): 99%
  Population Pyknosed Nuclei (%): 25% and 17%
  Population Tubulin-Different-Phenotype (%): 93% and 88%
  Total Cell Count: 197 and 332
[5]
  Population Apoptotic (%): 44% and 76%
  Population Fragmented Nuclei (%): 19% and 24%
  Population Healthy Nuclei (%): 77% and 70%
  Population Hoechst High Intensity Objects (%): 0%
  Population Membrane Permeable-Phenotype (%): 2% and 3%
  Population Mitochondria Different-Phenotype (%): 0% and 3%
  Population Mitotic Cells (%): 55% and 23%
  Population Normal (%): 100% and 99%
  Population Pyknosed Nuclei (%): 3% and 5%
  Population Tubulin-Different-Phenotype (%): 23% and 17%
  Total Cell Count: 241 and 237
[6]
  Population Apoptotic (%): 95%
  Population Fragmented Nuclei (%): 9% and 17%
  Population Healthy Nuclei (%): 46% and 62%
  Population Hoechst High Intensity Objects (%): 1% and 0%
  Population Membrane Permeable-Phenotype (%): 6% and 1%
  Population Mitochondria Different-Phenotype (%): 75% and 67%
  Population Mitotic Cells (%): 4%
  Population Normal (%): 98% and 99%
  Population Pyknosed Nuclei (%): 43% and 19%
  Population Tubulin-Different-Phenotype (%): 93% and 91%
  Total Cell Count: 144 and 240

## CC1=C(C)C(=O)C(C(CCCCCC(=O)O)c2ccccc2)=C(C)C1=O (stereo not drawn) [SERATRODAST]
[1]
  Population Apoptotic (%): 50% and 60%
  Population Fragmented Nuclei (%): 6% and 11%
  Population Healthy Nuclei (%): 57% and 79%
  Population Hoechst High Intensity Objects (%): 0%
  Population Membrane Permeable-Phenotype (%): 5% and 2%
  Population Mitochondria Different-Phenotype (%): 0% and 2%
  Population Mitotic Cells (%): 50% and 40%
  Population Normal (%): 99% and 100%
  Population Tubulin-Different-Phenotype (%): 5% and 3%
  Total Cell Count: 128 and 228
[2]
  Population Apoptotic (%): 35% and 25%
  Population Fragmented Nuclei (%): 12% and 18%
  Population Healthy Nuclei (%): 79% and 75%
  Population Hoechst High Intensity Objects (%): 0%
  Population Membrane Permeable-Phenotype (%): 6% and 5%
  Population Mitochondria Different-Phenotype (%): 1%
  Population Mitotic Cells (%): 64% and 75%
  Population Normal (%): 100%
  Population Pyknosed Nuclei (%): 8% and 6%
  Population Tubulin-Different-Phenotype (%): 15% and 8%
  Total Cell Count: 167 and 192
[3]
  Population Apoptotic (%): 67% and 52%
  Population Fragmented Nuclei (%): 3% and 13%
  Population Healthy Nuclei (%): 64% and 76%
  Population Hoechst High Intensity Objects (%): 0%
  Population Membrane Permeable-Phenotype (%): 7% and 2%
  Population Mitochondria Different-Phenotype (%): 1% and 0%
  Population Mitotic Cells (%): 32% and 47%
  Population Normal (%): 99% and 100%
  Population Tubulin-Different-Phenotype (%): 9% and 1%
  Total Cell Count: 128 and 230
[4]
  Population Fragmented Nuclei (%): 11% and 14%
  Population Healthy Nuclei (%): 81%
  Population Hoechst High Intensity Objects (%): 0%
  Population Membrane Permeable-Phenotype (%): 3%
  Population Mitochondria Different-Phenotype (%): 0% and 1%
  Population Mitotic Cells (%): 36% and 85%
  Population Normal (%): 100%
  Population Pyknosed Nuclei (%): 6% and 3%
  Population Tubulin-Different-Phenotype (%): 8% and 9%
  Total Cell Count: 171 and 193
[5]
  Population Apoptotic (%): 79% and 52%
  Population Fragmented Nuclei (%): 9% and 16%
  Population Healthy Nuclei (%): 65% and 75%
  Population Hoechst High Intensity Objects (%): 0%
  Population Membrane Permeable-Phenotype (%): 3% and 1%
  Population Mitochondria Different-Phenotype (%): 0%
  Population Mitotic Cells (%): 20% and 47%
  Population Normal (%): 99% and 100%
  Population Tubulin-Different-Phenotype (%): 3% and 2%
  Total Cell Count: 133 and 248
[6]
  Population Apoptotic (%): 40% and 36%
  Population Fragmented Nuclei (%): 15% and 21%
  Population Healthy Nuclei (%): 81% and 73%
  Population Hoechst High Intensity Objects (%): 0%
  Population Membrane Permeable-Phenotype (%): 2% and 1%
  Population Mitochondria Different-Phenotype (%): 0%
  Population Mitotic Cells (%): 60% and 63%
  Population Normal (%): 100%
  Population Pyknosed Nuclei (%): 2% and 5%
  Population Tubulin-Different-Phenotype (%): 6% and 5%
  Total Cell Count: 171 and 213

## CS(=O)(=O)c1ccc(C(=O)Nc2ccc(F)c(COc3ccc(Br)cc3CNCCO)c2)c(Cl)c1.O=CO
[1]
  Population Apoptotic (%): 41% and 39%
  Population Healthy Nuclei (%): 69% and 66%
  Population Mitotic Cells (%): 58% and 60%
  Total Cell Count: 178 and 232
[2]
  Population Apoptotic (%): 50% and 51%
  Population Healthy Nuclei (%): 49%
  Population Mitotic Cells (%): 50% and 48%
  Population Pyknosed Nuclei (%): 35% and 30%
  Total Cell Count: 220 and 252
[3]
  Population Apoptotic (%): 63% and 46%
  Population Healthy Nuclei (%): 68% and 56%
  Population Mitotic Cells (%): 36% and 53%
  Total Cell Count: 202 and 243
[4]
  Population Apoptotic (%): 68% and 73%
  Population Healthy Nuclei (%): 54% and 56%
  Population Mitotic Cells (%): 31% and 26%
  Population Pyknosed Nuclei (%): 27% and 22%
  Total Cell Count: 219 and 283
[5]
  Population Apoptotic (%): 54% and 68%
  Population Healthy Nuclei (%): 71% and 72%
  Population Mitotic Cells (%): 45% and 31%
  Total Cell Count: 202 and 207
[6]
  Population Apoptotic (%): 88% and 77%
  Population Healthy Nuclei (%): 63% and 61%
  Population Mitotic Cells (%): 11% and 22%
  Population Pyknosed Nuclei (%): 22%
  Total Cell Count: 200 and 244

## COc1cc(C(N)=O)ccc1Nc1ncc2c(n1)N(CCC(C)C)[C@H](C)C(=O)N2C
[7]
  Population Apoptotic (%): 87% and 56%
  Population Fragmented Nuclei (%): 48% and 61%
  Population Healthy Nuclei (%): 41% and 32%
  Population Hoechst High Intensity Objects (%): 0%
  Population Mitochondria Different-Phenotype (%): 0% and 3%
  Population Normal (%): 100%
  Population Pyknosed Nuclei (%): 9% and 5%
  Population Tubulin-Different-Phenotype (%): 79% and 61%
  Total Cell Count: 166 and 267
[1]
  Population Apoptotic (%): 56% and 34%
  Population Fragmented Nuclei (%): 17% and 20%
  Population Healthy Nuclei (%): 57% and 64%
  Population Hoechst High Intensity Objects (%): 0%
  Population Membrane Permeable-Phenotype (%): 7% and 15%
  Population Mitochondria Different-Phenotype (%): 0% and 2%
  Population Mitotic Cells (%): 43% and 65%
  Population Normal (%): 99% and 100%
  Population Pyknosed Nuclei (%): 25% and 15%
  Population Tubulin-Different-Phenotype (%): 22% and 28%
  Total Cell Count: 148 and 165
[8]
  Population Apoptotic (%): 80% and 69%
  Population Fragmented Nuclei (%): 54% and 72%
  Population Healthy Nuclei (%): 29% and 21%
  Population Hoechst High Intensity Objects (%): 0%
  Population Membrane Permeable-Phenotype (%): 17% and 9%
  Population Mitochondria Different-Phenotype (%): 4% and 7%
  Population Mitotic Cells (%): 19% and 30%
  Population Normal (%): 100%
  Population Tubulin-Different-Phenotype (%): 78% and 65%
  Total Cell Count: 162 and 237
[3]
  Population Apoptotic (%): 54% and 61%
  Population Fragmented Nuclei (%): 13% and 27%
  Population Healthy Nuclei (%): 65% and 56%
  Population Hoechst High Intensity Objects (%): 0%
  Population Membrane Permeable-Phenotype (%): 10% and 5%
  Population Mitochondria Different-Phenotype (%): 0%
  Population Mitotic Cells (%): 45% and 38%
  Population Normal (%): 100%
  Population Pyknosed Nuclei (%): 20% and 15%
  Population Tubulin-Different-Phenotype (%): 10% and 14%
  Total Cell Count: 152 and 166
[9]
  Population Apoptotic (%): 82% and 80%
  Population Fragmented Nuclei (%): 64% and 84%
  Population Healthy Nuclei (%): 21% and 9%
  Population Hoechst High Intensity Objects (%): 0%
  Population Membrane Permeable-Phenotype (%): 18% and 8%
  Population Mitochondria Different-Phenotype (%): 0% and 8%
  Population Mitotic Cells (%): 17% and 20%
  Population Normal (%): 100%
  Population Pyknosed Nuclei (%): 13% and 6%
  Population Tubulin-Different-Phenotype (%): 64% and 56%
  Total Cell Count: 171 and 241
[5]
  Population Apoptotic (%): 68% and 46%
  Population Fragmented Nuclei (%): 18% and 25%
  Population Healthy Nuclei (%): 66%
  Population Hoechst High Intensity Objects (%): 0%
  Population Membrane Permeable-Phenotype (%): 9% and 11%
  Population Mitochondria Different-Phenotype (%): 0%
  Population Mitotic Cells (%): 32% and 53%
  Population Normal (%): 100%
  Population Pyknosed Nuclei (%): 15% and 8%
  Population Tubulin-Different-Phenotype (%): 8% and 10%
  Total Cell Count: 161 and 162
